# According to ChEMBL document CHEMBL1152997, “Prevalence of and molecular basis for tuberculosis drug resistance in the Republic of Georgia: validation of a QIAplex system for detection of drug resistance-related mutations” (2008):
# What was measured:
# Format in all cases: functional
# [1] = tested on: Mycobacterium tuberculosis; assay: Antimycobacterial activity against Mycobacterium tuberculosis clinical isolates from tuberculosis patient assessed as percent resistant isolates at 0.2 ug/ml by absolute-concentration method
# Procedure, shortened: (§1)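 Consecutive clinical M. tuberculosis isolates (196), Tbilisi, Jan–Mar 2006, primary culture on Lowenstein-Jensen medium. Suspension adjusted to 1 McFarland in sterile saline. 0.2 ml was plated onto drug-containing solid medium: a 10-fold dilution series for the 2, 4 and 40 µg/ml media, and a 100-fold dilution for the 0.2 µg/ml medium. Incubation at 37°C, 5–10% CO2, 28 days.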
# [2] = tested on: Mycobacterium tuberculosis; assay: Antimycobacterial activity against Mycobacterium tuberculosis clinical isolates from tuberculosis patient assessed as percent resistant isolates at 40 ug/ml by absolute-concentration method; procedure, shortened: as §1
# [3] = tested on: Mycobacterium tuberculosis; assay: Antimycobacterial activity against Mycobacterium tuberculosis clinical isolates from tuberculosis patient assessed as percent resistant isolates at 4 ug/ml by absolute-concentration method; procedure, shortened: as §1
# [4] = tested on: Mycobacterium tuberculosis; assay: Antimycobacterial activity against Mycobacterium tuberculosis clinical isolates from tuberculosis patient assessed as percent resistant isolates at 2 ug/ml by absolute-concentration method; procedure, shortened: as §1
smiles,measurement,setting,value
NNC(=O)c1ccncc1 [ISONIAZID],Activity,[1],20.9%
CO[C@H]1/C=C/O[C@@]2(C)Oc3c(C)c(O)c4c(O)c(c(/C=N/N5CCN(C)CC5)c(O)c4c3C2=O)NC(=O)/C(C)=C\C=C\[C@H](C)[C@H](O)[C@@H](C)[C@@H](O)[C@@H](C)[C@H](OC(C)=O)[C@@H]1C [RIFAMPIN],Activity,[2],9.2%
CN[C@@H]1[C@H](O[C@H]2[C@H](O[C@H]3[C@H](O)[C@@H](O)[C@H](N=C(N)N)[C@@H](O)[C@@H]3N=C(N)N)O[C@@H](C)[C@]2(O)C=O)O[C@@H](CO)[C@H](O)[C@H]1O [STREPTOMYCIN],Activity,[3],25%
CC[C@@H](CO)NCCN[C@@H](CC)CO [ETHAMBUTOL],Activity,[4],2.6%
